Test results from ChEMBL document CHEMBL5058577, “EUbOPEN Chemogenomics Library 2 (Multiplex)” (2022).

Test system: Fibroblast
Experiment: Multiplex assay against human fibroblast
Format: toxicity, cell-based
Summary of the method: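 Cells were classed with CellPathfinder machine-learning gating, first as Hoechst high-intensity objects or normal cells, then (normal cells) as healthy, pyknosed or fragmented nuclei, and finally (pyknosed cells) as mitotic or apoptotic. Staining of live cells at seeding used Hoechst33342, BioTracker Green Microtubule Cytoskeleton Dye, MitoTracker Red and Annexin V Alexa Fluor 680, with imaging on a CQ1 microscope at 37°C and 5% CO2 after compound addition. Tubulin, mitochondrial-mass and membrane-permeability phenotypes are per cents of healthy-nucleus cells.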

[1] = 12 h, 1 µM, compound concentration 1 uM, replicate 1
[2] = 12 h, 1 µM, compound concentration 1 uM, replicate 2
[3] = 12 h, 10 µM, compound concentration 10 uM, replicate 1
[4] = 12 h, 10 µM, compound concentration 10 uM, replicate 2
[5] = 24 h, 1 µM, compound concentration 1 uM, replicate 1
[6] = 24 h, 1 µM, compound concentration 1 uM, replicate 2
[7] = 24 h, 10 µM, compound concentration 10 uM, replicate 1
[8] = 24 h, 10 µM, compound concentration 10 uM, replicate 2
[9] = 48 h, 1 µM, compound concentration 1 uM, replicate 1
[10] = 48 h, 1 µM, compound concentration 1 uM, replicate 2
[11] = 48 h, 10 µM, compound concentration 10 uM, replicate 1
[12] = 48 h, 10 µM, compound concentration 10 uM, replicate 2

Compound: O=C(NCCO)c1cccc(-c2cc(Nc3ccc(OC(F)(F)F)cc3)ncn2)c1
- Population Apoptotic (%) [1]: 46%
- Population Fragmented Nuclei (%) [1]: 16%
- Population Healthy Nuclei (%) [1]: 60%
- Population Hoechst High Intensity Objects (%) [1]: 3%
- Population Membrane Permeable-Phenotype (%) [1]: 1%
- Population Mitochondria Different-Phenotype (%) [1]: 6%
- Population Mitotic Cells (%) [1]: 53%
- Population Normal (%) [1]: 96%
- Population Pyknosed Nuclei (%) [1]: 24%
- Population Tubulin-Different-Phenotype (%) [1]: 33%
- Total Cell Count [1]: 130
- Population Apoptotic (%) [2]: 38%
- Population Fragmented Nuclei (%) [2]: 29%
- Population Healthy Nuclei (%) [2]: 46%
- Population Hoechst High Intensity Objects (%) [2]: 4%
- Population Membrane Permeable-Phenotype (%) [2]: 10%
- Population Mitochondria Different-Phenotype (%) [2]: 8%
- Population Mitotic Cells (%) [2]: 61%
- Population Normal (%) [2]: 95%
- Population Pyknosed Nuclei (%) [2]: 23%
- Population Tubulin-Different-Phenotype (%) [2]: 46%
- Total Cell Count [2]: 149
- Population Apoptotic (%) [3]: 37%
- Population Fragmented Nuclei (%) [3]: 17%
- Population Healthy Nuclei (%) [3]: 59%
- Population Hoechst High Intensity Objects (%) [3]: 5%
- Population Membrane Permeable-Phenotype (%) [3]: 0%
- Population Mitochondria Different-Phenotype (%) [3]: 13%
- Population Mitotic Cells (%) [3]: 62%
- Population Normal (%) [3]: 94%
- Population Pyknosed Nuclei (%) [3]: 22%
- Population Tubulin-Different-Phenotype (%) [3]: 54%
- Total Cell Count [3]: 185
- Population Apoptotic (%) [4]: 40%
- Population Fragmented Nuclei (%) [4]: 22%
- Population Healthy Nuclei (%) [4]: 36%
- Population Hoechst High Intensity Objects (%) [4]: 10%
- Population Membrane Permeable-Phenotype (%) [4]: 11%
- Population Mitochondria Different-Phenotype (%) [4]: 11%
- Population Mitotic Cells (%) [4]: 59%
- Population Normal (%) [4]: 89%
- Population Pyknosed Nuclei (%) [4]: 40%
- Population Tubulin-Different-Phenotype (%) [4]: 79%
- Total Cell Count [4]: 192
- Population Apoptotic (%) [5]: 56%
- Population Fragmented Nuclei (%) [5]: 16%
- Population Healthy Nuclei (%) [5]: 60%
- Population Hoechst High Intensity Objects (%) [5]: 1%
- Population Membrane Permeable-Phenotype (%) [5]: 2%
- Population Mitochondria Different-Phenotype (%) [5]: 4%
- Population Mitotic Cells (%) [5]: 43%
- Population Normal (%) [5]: 98%
- Population Pyknosed Nuclei (%) [5]: 22%
- Population Tubulin-Different-Phenotype (%) [5]: 33%
- Total Cell Count [5]: 135
- Population Apoptotic (%) [6]: 52%
- Population Fragmented Nuclei (%) [6]: 24%
- Population Healthy Nuclei (%) [6]: 50%
- Population Hoechst High Intensity Objects (%) [6]: 2%
- Population Membrane Permeable-Phenotype (%) [6]: 5%
- Population Mitochondria Different-Phenotype (%) [6]: 5%
- Population Mitotic Cells (%) [6]: 47%
- Population Normal (%) [6]: 97%
- Population Pyknosed Nuclei (%) [6]: 25%
- Population Tubulin-Different-Phenotype (%) [6]: 42%
- Total Cell Count [6]: 139
- Population Apoptotic (%) [7]: 50%
- Population Fragmented Nuclei (%) [7]: 14%
- Population Healthy Nuclei (%) [7]: 61%
- Population Hoechst High Intensity Objects (%) [7]: 11%
- Population Membrane Permeable-Phenotype (%) [7]: 1%
- Population Mitochondria Different-Phenotype (%) [7]: 21%
- Population Mitotic Cells (%) [7]: 50%
- Population Normal (%) [7]: 88%
- Population Pyknosed Nuclei (%) [7]: 24%
- Population Tubulin-Different-Phenotype (%) [7]: 53%
- Total Cell Count [7]: 175
- Population Apoptotic (%) [8]: 41%
- Population Fragmented Nuclei (%) [8]: 30%
- Population Healthy Nuclei (%) [8]: 36%
- Population Hoechst High Intensity Objects (%) [8]: 7%
- Population Membrane Permeable-Phenotype (%) [8]: 10%
- Population Mitochondria Different-Phenotype (%) [8]: 25%
- Population Mitotic Cells (%) [8]: 58%
- Population Normal (%) [8]: 92%
- Population Pyknosed Nuclei (%) [8]: 32%
- Population Tubulin-Different-Phenotype (%) [8]: 84%
- Total Cell Count [8]: 187
- Population Apoptotic (%) [9]: 82%
- Population Fragmented Nuclei (%) [9]: 21%
- Population Healthy Nuclei (%) [9]: 65%
- Population Hoechst High Intensity Objects (%) [9]: 1%
- Population Membrane Permeable-Phenotype (%) [9]: 3%
- Population Mitochondria Different-Phenotype (%) [9]: 1%
- Population Mitotic Cells (%) [9]: 17%
- Population Normal (%) [9]: 98%
- Population Pyknosed Nuclei (%) [9]: 13%
- Population Tubulin-Different-Phenotype (%) [9]: 28%
- Total Cell Count [9]: 130
- Population Apoptotic (%) [10]: 45%
- Population Fragmented Nuclei (%) [10]: 31%
- Population Healthy Nuclei (%) [10]: 53%
- Population Membrane Permeable-Phenotype (%) [10]: 6%
- Population Mitochondria Different-Phenotype (%) [10]: 4%
- Population Mitotic Cells (%) [10]: 54%
- Population Pyknosed Nuclei (%) [10]: 14%
- Population Tubulin-Different-Phenotype (%) [10]: 38%
- Total Cell Count [10]: 156
- Population Apoptotic (%) [11]: 70%
- Population Fragmented Nuclei (%) [11]: 35%
- Population Healthy Nuclei (%) [11]: 51%
- Population Hoechst High Intensity Objects (%) [11]: 13%
- Population Membrane Permeable-Phenotype (%) [11]: 0%
- Population Mitochondria Different-Phenotype (%) [11]: 26%
- Population Mitotic Cells (%) [11]: 30%
- Population Normal (%) [11]: 86%
- Population Pyknosed Nuclei (%) [11]: 13%
- Population Tubulin-Different-Phenotype (%) [11]: 64%
- Total Cell Count [11]: 170
- Population Apoptotic (%) [12]: 76%
- Population Fragmented Nuclei (%) [12]: 40%
- Population Healthy Nuclei (%) [12]: 47%
- Population Hoechst High Intensity Objects (%) [12]: 6%
- Population Membrane Permeable-Phenotype (%) [12]: 13%
- Population Mitochondria Different-Phenotype (%) [12]: 19%
- Population Mitotic Cells (%) [12]: 23%
- Population Normal (%) [12]: 93%
- Population Pyknosed Nuclei (%) [12]: 11%
- Population Tubulin-Different-Phenotype (%) [12]: 86%
- Total Cell Count [12]: 198
